For assay [1], the system named is Kocuria rhizophila. Kind of assay: Antibacterial activity against Micrococcus luteus ATCC 9341 assessed as growth inhibition at 50 to 1.56 ug after 24 hrs by TLC assay. It counts as functional. In outline: (§1)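 Direct TLC bioautography: compound amounts from 50 to 1.56 μg applied to precoated TLC plates, overlaid with Mueller Hinton or Sabouraud agar inoculated with microorganism suspension (10⁵ cfu mL⁻¹). Plates incubated 24 h at 37 °C, then stained with aqueous 2,3,5-triphenyltetrazolium chloride (1 mg mL⁻¹). The lowest amount giving an inhibition zone was recorded; <50 μg counted active. Triplicate.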

Assay [2] has as its system Escherichia coli. Kind of assay: Antibacterial activity against Escherichia coli ATCC 11103 assessed as concentration required to inhibit bacterial growth after 24 hrs by TLC assay. It counts as functional. A digest of the protocol:
as §1

The subject of a further assay is Saccharomyces cerevisiae. The assay can be described thus: Antifungal activity against Saccharomyces cerevisiae ATCC 2601 assessed as concentration required to inhibit fungal growth after 24 hrs by TLC assay. The format is functional. In outline:
as §1

The test system of assay [3] is Staphylococcus epidermidis. The assay can be described thus: Antibacterial activity against Staphylococcus epidermidis ATCC 12228 assessed as concentration required to inhibit bacterial growth after 24 hrs by TLC assay. It counts as functional. In outline: as §1
The subject of a further assay is Candida albicans. The assay can be described thus: Antifungal activity against Candida albicans ATCC 10231 assessed as concentration required to inhibit fungal growth after 24 hrs by TLC assay. The format is functional. A digest of the protocol:
as §1

Assay [4] is described as follows: Antibacterial activity against Salmonella Setubal ATCC 19196 assessed as concentration required to inhibit bacterial growth after 24 hrs by TLC assay. The format is functional, Salmonella enterica subsp. enterica serovar Setubal. In outline: as §1
Assay [5] relates to Kocuria rhizophila. Kind of assay: Antibacterial activity against Micrococcus luteus ATCC 9341 assessed as concentration required to inhibit bacterial growth after 24 hrs by TLC assay. The format is functional. In outline:
as §1

For another assay, the system named is Cryptococcus neoformans. The assay can be described thus: Antifungal activity against Cryptococcus neoformans ATCC 28952 assessed as concentration required to inhibit fungal growth after 24 hrs by TLC assay. It counts as functional. A digest of the protocol: as §1
For assay [6], the system named is Klebsiella pneumoniae. Kind of assay: Antibacterial activity against Klebsiella pneumoniae ATCC 10031 assessed as concentration required to inhibit bacterial growth after 24 hrs by TLC assay. It counts as functional. In outline:
as §1

For the next assay, the system named is Candida tropicalis. The assay can be described thus: Antifungal activity against Candida tropicalis ATCC 750 assessed as concentration required to inhibit fungal growth after 24 hrs by TLC assay. It counts as functional. A digest of the protocol:
as §1

Assay [7] has as its system Staphylococcus epidermidis. Kind of assay: Antibacterial activity against Staphylococcus epidermidis ATCC 12228 assessed as growth inhibition at 50 to 1.56 ug after 24 hrs by TLC assay. It counts as functional. In outline:
as §1

The next assay deals with Candida dubliniensis. Kind of assay: Antifungal activity against Candida dubliniensis SM 26 clinical isolate assessed as concentration required to inhibit fungal growth after 24 hrs by TLC assay. It counts as functional. In outline:
as §1

Assay [8] concerns Staphylococcus aureus. Kind of assay: Antibacterial activity against Staphylococcus aureus ATCC 6538p assessed as growth inhibition at 50 to 1.56 ug after 24 hrs by TLC assay. It counts as functional. In outline: as §1
Assay [9] has as its system Klebsiella pneumoniae. Kind of assay: Antibacterial activity against Klebsiella pneumoniae ATCC 10031 assessed as growth inhibition at 50 to 1.56 ug after 24 hrs by TLC assay. The format is functional. A digest of the protocol:
as §1

Assay [10] relates to Salmonella enterica subsp. enterica serovar Setubal. The assay can be described thus: Antibacterial activity against Salmonella Setubal ATCC 19196 assessed as growth inhibition at 50 to 1.56 ug after 24 hrs by TLC assay. The format is functional. In outline:
as §1

The subject of assay [11] is Escherichia coli. Kind of assay: Antibacterial activity against Escherichia coli ATCC 11103 assessed as growth inhibition at 50 to 1.56 ug after 24 hrs by TLC assay. The format is functional. In outline: as §1
Assay [12] has as its system Staphylococcus aureus. Kind of assay: Antibacterial activity against Staphylococcus aureus ATCC 6538p assessed as concentration required to inhibit bacterial growth after 24 hrs by TLC assay. The format is functional. A digest of the protocol:
as §1

Calls of active or inactive are those of the source. The calls are words filed in the database; no cut-off is given here.

On to `COC(=O)[C@H](Cc1ccccc1)NC(=O)[C@H](NC(=O)[C@H](CC(C)C)N(C)C)[C@H](Oc1ccc(C=O)cc1)c1ccccc1` (mixture of isomers), for which the “growth inhibition (GI)” value (with Kocuria rhizophila [1]; in [7]; in the assay on Staphylococcus aureus [8]; in the assay with Klebsiella pneumoniae [9]; in assay [10]; in the assay with Escherichia coli [11]) was “inactive” each time. For the same compound, the Activity (in the assay on Escherichia coli [2]; in the assay with Saccharomyces cerevisiae; in assay [3]; in the assay on Candida albicans; in [4]; in the assay with Kocuria rhizophila [5]) was <50 µg each time. Further, the Activity in the assay with Cryptococcus neoformans, in the assay with Klebsiella pneumoniae [6], with Candida tropicalis, with Candida dubliniensis and in the assay on Staphylococcus aureus [12] was <50 µg each time.

With `COC(=O)[C@H](Cc1ccccc1)NC(=O)[C@@H]([C@@H](O)c1ccccc1)N1CN(C)[C@@H](CC(C)C)C1=O` (mixture of isomers), the Activity was 3.1 µg in the assay on Escherichia coli [2]; <50 µg in the assay with Saccharomyces cerevisiae; 6.2 µg in assay [3]; <50 µg in the assay on Candida albicans; 12.5 µg in assay [4]; <50 µg with Kocuria rhizophila [5]. In addition, the Activity was <50 µg in the assay with Cryptococcus neoformans; 6.2 µg in the assay with Klebsiella pneumoniae [6]; <50 µg in the assay on Candida tropicalis; <50 µg with Candida dubliniensis; <50 µg in the assay with Staphylococcus aureus [12].

`COC(=O)[C@H](Cc1ccccc1)NC(=O)[C@H](NC(=O)[C@H](CC(C)C)NC(=O)OCc1ccccc1)[C@@H](O)c1ccccc1` (mixture of isomers): the Activity (in the assay on Escherichia coli [2]; in the assay with Saccharomyces cerevisiae; in assay [3]; with Candida albicans; in assay [4]; in the assay with Kocuria rhizophila [5]) was <50 µg in each case. In addition, the Activity with Cryptococcus neoformans, in the assay with Klebsiella pneumoniae [6], with Candida tropicalis, with Candida dubliniensis and with Staphylococcus aureus [12] was <50 µg each time.

Turning to `COC(=O)[C@H](CC(C)C)NC(=O)[C@H]([C@@H](Oc1ccc(C=O)cc1)c1ccccc1)N1CN(C)[C@@H](CC(C)C)C1=O` (mixture of isomers), the Activity (in the assay with Escherichia coli [2]; with Saccharomyces cerevisiae; in assay [3]; with Candida albicans; in [4]; in the assay on Kocuria rhizophila [5]) was <50 µg throughout. Besides, the Activity with Cryptococcus neoformans, in the assay with Klebsiella pneumoniae [6], in the assay with Candida tropicalis, in the assay on Candida dubliniensis and in the assay with Staphylococcus aureus [12] was <50 µg in each case.

As for `COC(=O)[C@H](CC(C)C)NC(=O)[C@@H]([C@H](Oc1ccc(C=O)cc1)c1ccccc1)N1CN(C)[C@@H](CC(C)C)C1=O` (mixture of isomers), the Activity (in the assay on Escherichia coli [2]; in the assay on Saccharomyces cerevisiae; in [3]; in the assay on Candida albicans; in [4]; with Kocuria rhizophila [5]) was <50 µg in each case. The Activity in the assay with Cryptococcus neoformans, in the assay with Klebsiella pneumoniae [6], in the assay on Candida tropicalis, with Candida dubliniensis and in the assay with Staphylococcus aureus [12] was <50 µg throughout.

For `CC(C)C[C@@H]1NC(=O)[C@@H](NC(=O)[C@H](CC(C)C)N(C)C)[C@H](c2ccccc2)Oc2ccc(cc2)/C=C\NC1=O` (mixture of isomers), the Activity (in the assay with Escherichia coli [2]; in the assay on Saccharomyces cerevisiae; in [3]; in the assay with Candida albicans; in assay [4]; in the assay with Kocuria rhizophila [5]) was >50 µg in each case. Besides, the Activity in the assay on Cryptococcus neoformans, in the assay on Klebsiella pneumoniae [6], in the assay on Candida tropicalis, with Candida dubliniensis and in the assay on Staphylococcus aureus [12] was >50 µg each time.

Take `CC[C@H](C)[C@H](NC(=O)[C@@H]([C@H](Oc1ccc(C=O)cc1)c1ccccc1)N1CN(C)[C@@H](CC(C)C)C1=O)C(=O)OC` (mixture of isomers): the Activity (in the assay on Escherichia coli [2]; in the assay with Saccharomyces cerevisiae; in assay [3]; in the assay on Candida albicans; in assay [4]; in the assay on Kocuria rhizophila [5]) was <50 µg each time. In addition, the Activity in the assay on Cryptococcus neoformans, in the assay on Klebsiella pneumoniae [6], in the assay on Candida tropicalis, with Candida dubliniensis and in the assay on Staphylococcus aureus [12] was <50 µg in each case.

For the compound `COC(=O)[C@H](Cc1ccccc1)NC(=O)[C@H](NC(=O)[C@H](CC(C)C)N(C)C)[C@@H](O)c1ccccc1`, the Activity (with Escherichia coli [2]; with Saccharomyces cerevisiae; in assay [3]; in the assay on Candida albicans; in assay [4]; with Kocuria rhizophila [5]) was <50 µg in each case. The Activity with Cryptococcus neoformans, in the assay with Klebsiella pneumoniae [6], with Candida tropicalis, in the assay with Candida dubliniensis and with Staphylococcus aureus [12] was <50 µg in each case.

Regarding `COC(=O)[C@H](CC(C)C)NC(=O)[C@H](NC(=O)[C@@H](N)CC(C)C)[C@@H](O)c1ccccc1`, the Activity (with Escherichia coli [2]; in the assay with Saccharomyces cerevisiae; in assay [3]; with Candida albicans; in [4]; with Kocuria rhizophila [5]) was <50 µg each time. Moreover, the Activity with Cryptococcus neoformans, in the assay on Klebsiella pneumoniae [6], with Candida tropicalis, in the assay with Candida dubliniensis and in the assay with Staphylococcus aureus [12] was <50 µg throughout.

As for `CC[C@H](C)[C@H](NC(=O)[C@H]([C@@H](Oc1ccc(C=O)cc1)c1ccccc1)N1CN(C)[C@@H](CC(C)C)C1=O)C(=O)OC` (mixture of isomers), the Activity (in the assay with Escherichia coli [2]; in the assay on Saccharomyces cerevisiae; in assay [3]; in the assay with Candida albicans; in [4]; in the assay on Kocuria rhizophila [5]) was <50 µg each time. In addition, the Activity in the assay on Cryptococcus neoformans, in the assay on Klebsiella pneumoniae [6], in the assay with Candida tropicalis, in the assay on Candida dubliniensis and in the assay on Staphylococcus aureus [12] was <50 µg in each case.

`CC[C@H](C)[C@H](NC(=O)[C@H](NC(=O)[C@@H](N)CC(C)C)[C@@H](O)c1ccccc1)C(=O)OC`: the Activity (with Escherichia coli [2]; in the assay with Saccharomyces cerevisiae; in assay [3]; with Candida albicans; in assay [4]; in the assay on Kocuria rhizophila [5]) was <50 µg throughout. Also, the Activity in the assay with Cryptococcus neoformans, in the assay on Klebsiella pneumoniae [6], with Candida tropicalis, in the assay on Candida dubliniensis and in the assay on Staphylococcus aureus [12] was <50 µg each time.

On to `CC[C@H](C)[C@H](NC(=O)[C@H](NC(=O)[C@H](CC(C)C)N(C)C)[C@@H](O)c1ccccc1)C(=O)OC` (mixture of isomers), for which the Activity (in the assay with Escherichia coli [2]; with Saccharomyces cerevisiae; in assay [3]; in the assay with Candida albicans; in [4]; in the assay on Kocuria rhizophila [5]) was <50 µg throughout. Also, the Activity in the assay with Cryptococcus neoformans, in the assay on Klebsiella pneumoniae [6], with Candida tropicalis, with Candida dubliniensis and in the assay on Staphylococcus aureus [12] was <50 µg in each case.
